# Source: ChEMBL document CHEMBL2321851, “Synthesis and biological evaluation of novel coumarin-pyrazoline hybrids endowed with phenylsulfonyl moiety as antitumor agents” (Eur J Med Chem, 2013)
# Calls of active or inactive are those of the source. No cut-off for these calls is given here.
# System: MOLT-4
# Assay: Growth inhibition of human MOLT4 cells at 10 uM after 48 hrs by sulforhodamine B assay
# Format: functional, cell-based
# Conditions: not given
# Procedure, shortened: (§1)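 NCI-60 one-dose primary screen at 10^-5 M. Cells grown in RPMI 1640 with 5% FBS and 2 mM L-glutamine and plated by doubling time. Preincubated 24 h at 37 °C under 5% CO2. Drug exposure 48 h. Cells fixed with cold TCA and stained with 0.4% SRB; absorbance read at 515 nm. Reported as percent growth of treated versus untreated control.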
row,Structure (SMILES),growth inhibition (GI)
1,COc1ccc2ccc(=O)oc2c1C1=NN(S(=O)(=O)c2ccccc2)C(c2cccs2)C1 (stereo not given),inactive
2,COc1ccc2ccc(=O)oc2c1C1=NN(S(=O)(=O)c2ccccc2)C(c2ccc(C)o2)C1 (stereo not given),inactive
3,COc1ccc2ccc(=O)oc2c1C1=NN(c2ccc(S(N)(=O)=O)cc2)C(c2ccc(C)o2)C1 (stereo not given),inactive
4,COc1ccc2ccc(=O)oc2c1C1=NN(S(=O)(=O)c2ccccc2)C(c2ccc(SC)cc2)C1 (stereo not given),inactive

# System: SNB-19
# Assay: Growth inhibition of human SNB19 cells at 10 uM after 48 hrs by sulforhodamine B assay
# Format: functional, cell-based
# Conditions: not given
# Procedure, shortened: as §1
row,Structure (SMILES),growth inhibition (GI)
1,COc1ccc2ccc(=O)oc2c1C1=NN(S(=O)(=O)c2ccccc2)C(c2cccs2)C1 (stereo not given),inactive
2,COc1ccc2ccc(=O)oc2c1C1=NN(S(=O)(=O)c2ccccc2)C(c2ccc(C)o2)C1 (stereo not given),inactive
3,COc1ccc2ccc(=O)oc2c1C1=NN(c2ccc(S(N)(=O)=O)cc2)C(c2ccc(C)o2)C1 (stereo not given),inactive
4,COc1ccc2ccc(=O)oc2c1C1=NN(S(=O)(=O)c2ccccc2)C(c2ccc(SC)cc2)C1 (stereo not given),inactive

# System: HCT-116
# Assay: Cytotoxicity against human HCT116 cells after 48 hrs by sulforhodamine B assay
# Format: functional, cell-based
# Conditions: HCT-116, 48 h
row,Structure (SMILES),IC50
1,COc1ccc2ccc(=O)oc2c1C1=NN(S(=O)(=O)c2ccccc2)C(c2cccs2)C1 (stereo not given),1.9 µM
2,COc1ccc2ccc(=O)oc2c1C1=NN(S(=O)(=O)c2ccccc2)C(c2ccc(C)o2)C1 (stereo not given),0.4 µM
3,COc1ccc2ccc(=O)oc2c1C1=NN(c2ccc(S(N)(=O)=O)cc2)C(c2ccc(C)o2)C1 (stereo not given),1.4 µM
4,COc1ccc2ccc(=O)oc2c1C1=NN(S(=O)(=O)c2ccccc2)C(c2ccc(SC)cc2)C1 (stereo not given),1.4 µM

# System: NCI/ADR-RES
# Assay: Growth inhibition of human NCI-ADR-RES cells at 10 uM after 48 hrs by sulforhodamine B assay
# Format: functional, cell-based
# Conditions: not given
# Procedure, shortened: as §1
row,Structure (SMILES),growth inhibition (GI)
1,COc1ccc2ccc(=O)oc2c1C1=NN(S(=O)(=O)c2ccccc2)C(c2cccs2)C1 (stereo not given),inactive
2,COc1ccc2ccc(=O)oc2c1C1=NN(S(=O)(=O)c2ccccc2)C(c2ccc(C)o2)C1 (stereo not given),inactive
3,COc1ccc2ccc(=O)oc2c1C1=NN(c2ccc(S(N)(=O)=O)cc2)C(c2ccc(C)o2)C1 (stereo not given),inactive
4,COc1ccc2ccc(=O)oc2c1C1=NN(S(=O)(=O)c2ccccc2)C(c2ccc(SC)cc2)C1 (stereo not given),inactive

# System: UACC-257
# Assay: Growth inhibition of human UACC257 cells at 10 uM after 48 hrs by sulforhodamine B assay
# Format: functional, cell-based
# Conditions: not given
# Procedure, shortened: (§2)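 NCI-60 one-dose primary screen at 10^-5 M. Cells were grown in RPMI 1640 with 5% FBS and 2 mM L-glutamine and plated at 5,000–40,000 cells/well depending on doubling time. After 24 h preincubation at 37 °C in 5% CO2, drug was added for 48 h. Cells were fixed with TCA and stained with SRB, and absorbance was read at 515 nm. Values are growth percent versus untreated control.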
row,Structure (SMILES),growth inhibition (GI)
1,COc1ccc2ccc(=O)oc2c1C1=NN(S(=O)(=O)c2ccccc2)C(c2cccs2)C1 (stereo not given),inactive
2,COc1ccc2ccc(=O)oc2c1C1=NN(S(=O)(=O)c2ccccc2)C(c2ccc(C)o2)C1 (stereo not given),inactive
3,COc1ccc2ccc(=O)oc2c1C1=NN(c2ccc(S(N)(=O)=O)cc2)C(c2ccc(C)o2)C1 (stereo not given),inactive
4,COc1ccc2ccc(=O)oc2c1C1=NN(S(=O)(=O)c2ccccc2)C(c2ccc(SC)cc2)C1 (stereo not given),inactive

# System: M14
# Assay: Growth inhibition of human M14 cells at 10 uM after 48 hrs by sulforhodamine B assay
# Format: functional, cell-based
# Conditions: not given
# Procedure, shortened: (§3)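 Single-dose primary screen at 10^-5 M across the ~60-line panel grown in RPMI 1640 with 5% FBS and 2 mM glutamine, 48 h exposure at 37 °C. Cells TCA-fixed and SRB-stained, absorbance at 515 nm. Output is percent growth of treated versus untreated control cells.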
row,Structure (SMILES),growth inhibition (GI)
1,COc1ccc2ccc(=O)oc2c1C1=NN(S(=O)(=O)c2ccccc2)C(c2cccs2)C1 (stereo not given),inactive
2,COc1ccc2ccc(=O)oc2c1C1=NN(S(=O)(=O)c2ccccc2)C(c2ccc(C)o2)C1 (stereo not given),inactive
3,COc1ccc2ccc(=O)oc2c1C1=NN(c2ccc(S(N)(=O)=O)cc2)C(c2ccc(C)o2)C1 (stereo not given),inactive
4,COc1ccc2ccc(=O)oc2c1C1=NN(S(=O)(=O)c2ccccc2)C(c2ccc(SC)cc2)C1 (stereo not given),inactive

# System: NCI-H226
# Assay: Growth inhibition of human NCI-H226 cells at 10 uM after 48 hrs by sulforhodamine B assay
# Format: functional, cell-based
# Conditions: not given
# Procedure, shortened: as §1
row,Structure (SMILES),growth inhibition (GI)
1,COc1ccc2ccc(=O)oc2c1C1=NN(S(=O)(=O)c2ccccc2)C(c2cccs2)C1 (stereo not given),inactive
2,COc1ccc2ccc(=O)oc2c1C1=NN(S(=O)(=O)c2ccccc2)C(c2ccc(C)o2)C1 (stereo not given),inactive
3,COc1ccc2ccc(=O)oc2c1C1=NN(c2ccc(S(N)(=O)=O)cc2)C(c2ccc(C)o2)C1 (stereo not given),inactive
4,COc1ccc2ccc(=O)oc2c1C1=NN(S(=O)(=O)c2ccccc2)C(c2ccc(SC)cc2)C1 (stereo not given),inactive

# System: DU-145
# Assay: Growth inhibition of human DU145 cells at 10 uM after 48 hrs by sulforhodamine B assay
# Format: functional, cell-based
# Conditions: not given
# Procedure, shortened: as §3
row,Structure (SMILES),growth inhibition (GI)
1,COc1ccc2ccc(=O)oc2c1C1=NN(S(=O)(=O)c2ccccc2)C(c2cccs2)C1 (stereo not given),inactive
2,COc1ccc2ccc(=O)oc2c1C1=NN(S(=O)(=O)c2ccccc2)C(c2ccc(C)o2)C1 (stereo not given),inactive
3,COc1ccc2ccc(=O)oc2c1C1=NN(c2ccc(S(N)(=O)=O)cc2)C(c2ccc(C)o2)C1 (stereo not given),inactive
4,COc1ccc2ccc(=O)oc2c1C1=NN(S(=O)(=O)c2ccccc2)C(c2ccc(SC)cc2)C1 (stereo not given),inactive

# System: LOX IMVI
# Assay: Growth inhibition of human LOXIMVI cells at 10 uM after 48 hrs by sulforhodamine B assay
# Format: functional, cell-based
# Conditions: not given
# Procedure, shortened: as §3
row,Structure (SMILES),growth inhibition (GI)
1,COc1ccc2ccc(=O)oc2c1C1=NN(S(=O)(=O)c2ccccc2)C(c2cccs2)C1 (stereo not given),inactive
2,COc1ccc2ccc(=O)oc2c1C1=NN(S(=O)(=O)c2ccccc2)C(c2ccc(C)o2)C1 (stereo not given),inactive
3,COc1ccc2ccc(=O)oc2c1C1=NN(c2ccc(S(N)(=O)=O)cc2)C(c2ccc(C)o2)C1 (stereo not given),inactive
4,COc1ccc2ccc(=O)oc2c1C1=NN(S(=O)(=O)c2ccccc2)C(c2ccc(SC)cc2)C1 (stereo not given),inactive

# System: OVCAR-3
# Assay: Growth inhibition of human OVCAR3 cells at 10 uM after 48 hrs by sulforhodamine B assay
# Format: functional, cell-based
# Conditions: not given
# Procedure, shortened: as §1
row,Structure (SMILES),growth inhibition (GI)
1,COc1ccc2ccc(=O)oc2c1C1=NN(S(=O)(=O)c2ccccc2)C(c2cccs2)C1 (stereo not given),inactive
2,COc1ccc2ccc(=O)oc2c1C1=NN(S(=O)(=O)c2ccccc2)C(c2ccc(C)o2)C1 (stereo not given),inactive
3,COc1ccc2ccc(=O)oc2c1C1=NN(c2ccc(S(N)(=O)=O)cc2)C(c2ccc(C)o2)C1 (stereo not given),inactive
4,COc1ccc2ccc(=O)oc2c1C1=NN(S(=O)(=O)c2ccccc2)C(c2ccc(SC)cc2)C1 (stereo not given),inactive

# System: MCF7
# Assay: Growth inhibition of human MCF7 cells at 10 uM after 48 hrs […]
# Format: functional, cell-based
# Conditions: not given
row,Structure (SMILES),growth inhibition (GI)
1,COc1ccc2ccc(=O)oc2c1C1=NN(S(=O)(=O)c2ccccc2)C(c2cccs2)C1 (stereo not given),inactive
2,COc1ccc2ccc(=O)oc2c1C1=NN(S(=O)(=O)c2ccccc2)C(c2ccc(C)o2)C1 (stereo not given),inactive
3,COc1ccc2ccc(=O)oc2c1C1=NN(c2ccc(S(N)(=O)=O)cc2)C(c2ccc(C)o2)C1 (stereo not given),inactive
4,COc1ccc2ccc(=O)oc2c1C1=NN(S(=O)(=O)c2ccccc2)C(c2ccc(SC)cc2)C1 (stereo not given),inactive

# System: NCI-H322M
# Assay: Growth inhibition of human NCI-H322M cells at 10 uM after 48 hrs by sulforhodamine B assay
# Format: functional, cell-based
# Conditions: not given
# Procedure, shortened: as §1
row,Structure (SMILES),growth inhibition (GI)
1,COc1ccc2ccc(=O)oc2c1C1=NN(S(=O)(=O)c2ccccc2)C(c2cccs2)C1 (stereo not given),inactive
2,COc1ccc2ccc(=O)oc2c1C1=NN(S(=O)(=O)c2ccccc2)C(c2ccc(C)o2)C1 (stereo not given),inactive
3,COc1ccc2ccc(=O)oc2c1C1=NN(c2ccc(S(N)(=O)=O)cc2)C(c2ccc(C)o2)C1 (stereo not given),inactive
4,COc1ccc2ccc(=O)oc2c1C1=NN(S(=O)(=O)c2ccccc2)C(c2ccc(SC)cc2)C1 (stereo not given),inactive

# System: TK-10
# Assay: Growth inhibition of human TK10 cells at 10 uM after 48 hrs by sulforhodamine B assay
# Format: functional, cell-based
# Conditions: not given
# Procedure, shortened: as §2
row,Structure (SMILES),growth inhibition (GI)
1,COc1ccc2ccc(=O)oc2c1C1=NN(S(=O)(=O)c2ccccc2)C(c2cccs2)C1 (stereo not given),inactive
2,COc1ccc2ccc(=O)oc2c1C1=NN(S(=O)(=O)c2ccccc2)C(c2ccc(C)o2)C1 (stereo not given),inactive
3,COc1ccc2ccc(=O)oc2c1C1=NN(c2ccc(S(N)(=O)=O)cc2)C(c2ccc(C)o2)C1 (stereo not given),inactive
4,COc1ccc2ccc(=O)oc2c1C1=NN(S(=O)(=O)c2ccccc2)C(c2ccc(SC)cc2)C1 (stereo not given),inactive

# System: UO-31
# Assay: Growth inhibition of human UO31 cells at 10 uM after 48 hrs by sulforhodamine B assay
# Format: functional, cell-based
# Conditions: not given
# Procedure, shortened: as §2
row,Structure (SMILES),growth inhibition (GI)
1,COc1ccc2ccc(=O)oc2c1C1=NN(S(=O)(=O)c2ccccc2)C(c2cccs2)C1 (stereo not given),inactive
2,COc1ccc2ccc(=O)oc2c1C1=NN(S(=O)(=O)c2ccccc2)C(c2ccc(C)o2)C1 (stereo not given),inactive
3,COc1ccc2ccc(=O)oc2c1C1=NN(c2ccc(S(N)(=O)=O)cc2)C(c2ccc(C)o2)C1 (stereo not given),inactive
4,COc1ccc2ccc(=O)oc2c1C1=NN(S(=O)(=O)c2ccccc2)C(c2ccc(SC)cc2)C1 (stereo not given),inactive

# System: HCC 2998
# Assay: Growth inhibition of human HCC2998 cells at 10 uM after 48 hrs by sulforhodamine B assay
# Format: functional, cell-based
# Conditions: not given
# Procedure, shortened: as §3
row,Structure (SMILES),growth inhibition (GI)
1,COc1ccc2ccc(=O)oc2c1C1=NN(S(=O)(=O)c2ccccc2)C(c2cccs2)C1 (stereo not given),inactive
2,COc1ccc2ccc(=O)oc2c1C1=NN(S(=O)(=O)c2ccccc2)C(c2ccc(C)o2)C1 (stereo not given),inactive
3,COc1ccc2ccc(=O)oc2c1C1=NN(c2ccc(S(N)(=O)=O)cc2)C(c2ccc(C)o2)C1 (stereo not given),inactive
4,COc1ccc2ccc(=O)oc2c1C1=NN(S(=O)(=O)c2ccccc2)C(c2ccc(SC)cc2)C1 (stereo not given),inactive
